Tests used:
[1] = tested on: MDA-MB-231 orthotopic breast tumor xenograft; test: Orthotopic breast cancer xenograft in nude mice; format: in vivo, nu/nu mice; conditions: for Blood vessel density in tumor (CD31 staining): 10 mg/kg i.p. alone, four doses; for Tumor size relative to controls: 10 mg/kg i.p., twice per week for 2 wk, starting 2 wk after cell transplantation; for Tumor volume relative to control group: 3 mg/kg i.p., P < 0.01, 1b vs 1a not different (P = 0.16)
How it was run: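 Female nu/nu mice, 4–6 wk, anesthetized with ketamine/xylazine i.p. Trypsinized MDA-MB-231 cells in cross-linkable ECM (5 × 10^7 cells/mL) were injected into the fourth mammary fat pad (200 µL; 100 µL in 3 mg/kg study). From 2 wk after implant, i.p. twice weekly for 2 wk; six mice/group; saline control. Arms: test compound 10 mg/kg, Taxol 10 mg/kg, Taxol week 1 then compound week 2; diastereomers 3 mg/kg. Volume = width² × length/2.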

human LPA2 = human LPA2 (Homo sapiens, UniProt Q9HBW0); test: Ca2+ mobilization assay, LPA2 expressed in RH7777 cells; format: cell-based; conditions: for Ki: read-out: LPA2 Ki; for IC50: read-out: LPA2 antagonist IC50
How it was run: (§1)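 Intracellular Ca2+ mobilization measured in RH7777 cells expressing the human receptor (LPA1, LPA2, LPA3 or LPA5); parental line intrinsically unresponsive to LPA. Both activation and inhibition of LPA responses tested. Quadruplicate tests; EC50, IC50 and Ki derived by sigmoid curve fitting.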

human LPA5 = human LPA5 (Homo sapiens, UniProt Q9H1C0); test: Ca2+ mobilization assay, LPA5 expressed in RH7777 cells; format: cell-based; conditions: for LPA5 ligand type: transiently transfected; for LPA5 E max: at 10 μmol/L
How it was run: as §1

human LPA3 = target: T1, human LPA3 (Homo sapiens, UniProt Q9UBY5); test: Ca2+ mobilization assay, LPA3 expressed in RH7777 cells; format: cell-based; conditions: for LPA3 ligand type / Ki / IC50: Ca2+ mobilization, RH7777 cells; for Ki: read-out: LPA3 Ki; for IC50: read-out: LPA3 antagonist IC50
T1 sequence (Q9UBY5 1-353): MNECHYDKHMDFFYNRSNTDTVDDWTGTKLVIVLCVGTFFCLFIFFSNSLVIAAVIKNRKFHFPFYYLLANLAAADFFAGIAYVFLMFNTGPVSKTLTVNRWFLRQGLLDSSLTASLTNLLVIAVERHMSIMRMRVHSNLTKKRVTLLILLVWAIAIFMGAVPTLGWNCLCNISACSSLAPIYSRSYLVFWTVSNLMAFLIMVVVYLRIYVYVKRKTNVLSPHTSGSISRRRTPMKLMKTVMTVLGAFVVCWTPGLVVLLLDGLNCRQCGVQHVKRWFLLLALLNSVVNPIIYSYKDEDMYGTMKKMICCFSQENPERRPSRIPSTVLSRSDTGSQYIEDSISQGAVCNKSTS
How it was run: as §1

[2] = target: T2, recombinant hemagglutinin-tagged ATX (ATX-HA) (Homo sapiens, UniProt Q13822); test: ATX assay, hydrolysis of fluorogenic substrate FS-3; format: biochemical; conditions: for ATX inhibition: 10 μmol/L, FS-3 substrate 1 μmol/L, 2 h, 37°C; for IC50: read-out: ATX inhibition IC50, FS-3 substrate, 0.01 to 10 μmol/L
How it was run: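 Mixed with FS-3 (final 1 µmol/L) and test compound (0.01–10 µmol/L) in assay buffer with BSA. Fluorescence read at ex 485/em 538 nm over 2 h, 37°C. The 0–120 min difference was normalized to vehicle; triplicate wells, % inhibition; Student's t test.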

human LPA4 = human LPA4 (Homo sapiens, UniProt Q99677); test: Ca2+ mobilization assay, LPA4 expressed in CHO cells; format: cell-based; conditions: for LPA4 ligand type: Ca2+ mobilization, CHO cells; for LPA4 inhibition: at 30 μmol/L (400 nmol/L LPA)
[3] = target: T2, recombinant hemagglutinin-tagged ATX (ATX-HA); conditions: at 10 μmol/L; previously observed; cited from earlier work
human LPA1 = human LPA1 (Homo sapiens, UniProt Q92633); test: Ca2+ mobilization assay, LPA1 expressed in RH7777 cells; format: cell-based; conditions: for Ki: read-out: LPA1 Ki; for IC50: read-out: LPA1 antagonist IC50
How it was run: as §1

MDA-MB-231 cells [4] = test: Scratch wound assay; format: cell-based, human; conditions: for Effect on MDA-MB-231 cell migration: 10 and 40 μmol/L, 24 h
MDA-MB-231 cells [5] = test: In vitro invasion assay through Matrigel-coated transwell membranes; format: cell-based, human; conditions: P < 0.05
[6] = Ca2+ mobilization, RH7777 cells

Chain of human LPA5 (Q9H1C0 whole entry): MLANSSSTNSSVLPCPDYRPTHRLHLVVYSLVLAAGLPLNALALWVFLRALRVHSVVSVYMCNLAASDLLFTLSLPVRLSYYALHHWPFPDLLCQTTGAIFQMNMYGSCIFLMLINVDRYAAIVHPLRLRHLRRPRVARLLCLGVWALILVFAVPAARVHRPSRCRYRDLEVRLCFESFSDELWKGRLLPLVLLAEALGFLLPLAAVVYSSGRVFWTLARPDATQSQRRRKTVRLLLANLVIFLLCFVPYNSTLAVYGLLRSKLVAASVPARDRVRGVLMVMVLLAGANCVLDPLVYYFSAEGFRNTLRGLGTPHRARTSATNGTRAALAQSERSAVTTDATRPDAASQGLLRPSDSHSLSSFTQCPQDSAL
Chain of human LPA4 (Q99677 whole entry): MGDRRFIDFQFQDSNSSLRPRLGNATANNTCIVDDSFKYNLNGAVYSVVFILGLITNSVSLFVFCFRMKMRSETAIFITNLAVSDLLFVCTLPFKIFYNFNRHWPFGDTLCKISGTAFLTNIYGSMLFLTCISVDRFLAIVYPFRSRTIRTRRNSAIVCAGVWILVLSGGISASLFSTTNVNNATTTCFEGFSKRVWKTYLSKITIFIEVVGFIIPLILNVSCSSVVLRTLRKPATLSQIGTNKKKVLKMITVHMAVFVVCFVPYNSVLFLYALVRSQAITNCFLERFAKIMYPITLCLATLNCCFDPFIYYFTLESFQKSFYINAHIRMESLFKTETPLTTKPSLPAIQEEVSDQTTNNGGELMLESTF
Chain of human LPA2 (Q9HBW0 whole entry): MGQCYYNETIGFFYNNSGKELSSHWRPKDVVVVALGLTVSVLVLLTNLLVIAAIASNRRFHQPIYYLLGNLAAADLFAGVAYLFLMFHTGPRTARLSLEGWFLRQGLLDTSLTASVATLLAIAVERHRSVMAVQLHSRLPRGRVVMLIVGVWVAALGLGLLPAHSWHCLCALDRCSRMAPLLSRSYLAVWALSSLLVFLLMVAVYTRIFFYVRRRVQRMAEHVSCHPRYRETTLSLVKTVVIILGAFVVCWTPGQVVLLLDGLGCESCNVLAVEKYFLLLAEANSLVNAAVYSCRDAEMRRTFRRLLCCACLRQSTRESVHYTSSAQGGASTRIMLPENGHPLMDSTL
Chain of human LPA1 (Q92633 whole entry): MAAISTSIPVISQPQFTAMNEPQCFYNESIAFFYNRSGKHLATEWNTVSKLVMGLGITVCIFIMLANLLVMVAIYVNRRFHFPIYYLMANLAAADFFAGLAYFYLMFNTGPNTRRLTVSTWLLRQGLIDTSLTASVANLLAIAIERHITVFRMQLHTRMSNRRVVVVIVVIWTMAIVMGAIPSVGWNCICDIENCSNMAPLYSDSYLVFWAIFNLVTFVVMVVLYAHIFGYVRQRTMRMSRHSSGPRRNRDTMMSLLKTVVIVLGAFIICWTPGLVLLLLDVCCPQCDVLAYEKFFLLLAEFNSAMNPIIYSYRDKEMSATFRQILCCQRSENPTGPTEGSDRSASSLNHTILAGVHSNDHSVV

Structure (SMILES): CC(=O)O[C@H]1C(=O)[C@@]2(C)[C@H]([C@H](OC(=O)c3ccccc3)[C@]3(O)C[C@H](OC(=O)[C@H](O)[C@@H](NC(=O)c4ccccc4)c4ccccc4)C(C)=C1C3(C)C)[C@]1(OC(C)=O)CO[C@@H]1C[C@@H]2O [Taxol, reference compound]
- Blood vessel density in tumor (CD31 staining) [1]: statistically different from the control
- Tumor size relative to controls [1]: reduction of tumor size relative to controls

Structure (SMILES): CCCCCCCCCCCCCCCC(=O)OCC(O)CC(Br)P(=O)(O)O (stereo not drawn) [compound 1, palmitoyl α-bromomethylenephosphonate]
- LPA2 ligand type (human LPA2): Antagonist
- Ki (human LPA2): 245 nM
- IC50 (human LPA2): 468 nM
- LPA5 ligand type (human LPA5; [6]): Partial agonist
- LPA5 E max (human LPA5): 54%
- EC50 (human LPA5; read-out: LPA5 agonist EC50, Ca2+ mobilization, NS = non-saturated): 1280 nM
- LPA3 ligand type (human LPA3): Antagonist
- LPA3 inhibition (human LPA3; at 30 μmol/L (200 nmol/L LPA)): 71.3%
- ATX inhibition [2]: 102 ± 2.7% inhibition (10 μmol/L)
- LPA4 ligand type (human LPA4): Antagonist
- LPA4 inhibition (human LPA4): 13.9%
- ATX activity inhibited [3]: over 98%
- Blood vessel density in tumor (CD31 staining) [1]: significantly lower blood vessel density
- Tumor size relative to controls [1]: reduction of tumor size relative to controls
- Blood vessel density in tumor (CD31 staining), sequential treatment ([1]; Taxol (10 mg/kg, two doses) then BrP-LPA 1 (10 mg/kg, two doses), i.p.): statistically different from the control
- Tumor size relative to controls, sequential treatment ([1]; two injections of Taxol (10 mg/kg) week 1, then two injections of BrP-LPA 1 (10 mg/kg) week 2, i.p.): reduction of tumor size relative to controls
- LPA1 ligand type (human LPA1): Antagonist
- Ki (human LPA1): 805 nM
- IC50 (human LPA1): 4520 nM
- Effect of mixed diastereomers on cell migration (MDA-MB-231 cells [4]; data not shown): intermediate inhibition of cell migration

Structure (SMILES): CCCCCCCCCCCCCCCC(=O)OC[C@@H](O)C[C@@H](Br)P(=O)(O)O [1a]
- LPA2 ligand type (human LPA2): Antagonist
- Ki (human LPA2): 250 nM
- IC50 (human LPA2): 288 nM
- LPA5 ligand type (human LPA5; [6]): Partial agonist
- LPA5 E max (human LPA5): 64%
- LPA3 ligand type (human LPA3): Antagonist
- Ki (human LPA3): 1830 nM
- IC50 (human LPA3): 4440 nM
- ATX inhibition [2]: 98.1 ± 2.3% inhibition (10 μmol/L)
- IC50 [2]: 165 nM
- LPA4 ligand type (human LPA4): Antagonist
- LPA4 inhibition (human LPA4): 35.1%
- Inhibition of MDA-MB-231 invasion (MDA-MB-231 cells [5]): ~ 52%
- Tumor volume relative to control group [1]: significantly decreased the tumor volume
- LPA1 ligand type (human LPA1): Antagonist
- Ki (human LPA1): 273 nM
- IC50 (human LPA1): 648 nM
- Effect on MDA-MB-231 cell migration (MDA-MB-231 cells [4]): inhibited the MDA-MB-231 cell migration

Structure (SMILES): CCCCCCCCCCCCCCCC(=O)OC[C@@H](O)C[C@H](Br)P(=O)(O)O [1b]
- LPA2 ligand type (human LPA2): Antagonist
- Ki (human LPA2): 241 nM
- IC50 (human LPA2): 275 nM
- LPA5 ligand type (human LPA5; [6]): Antagonist
- Ki (human LPA5; read-out: LPA5 Ki, Ca2+ mobilization, RH7777 cells): 376 nM
- IC50 (human LPA5; read-out: LPA5 antagonist IC50, Ca2+ mobilization, RH7777 cells): 977 nM
- LPA3 ligand type (human LPA3): Antagonist
- Ki (human LPA3): 623 nM
- IC50 (human LPA3): 2090 nM
- ATX inhibition [2]: 99.4 ± 2.7 % Inhibition (10 μmol/L)
- IC50 [2]: 22 nM
- LPA4 ligand type (human LPA4): Antagonist
- LPA4 inhibition (human LPA4): 33.1%
- Inhibition of MDA-MB-231 invasion (MDA-MB-231 cells [5]): ~ 52%
- Tumor volume relative to control group [1]: significantly decreased the tumor volume
- LPA1 ligand type (human LPA1): Antagonist
- Ki (human LPA1): 752 nM
- IC50 (human LPA1): 2080 nM
- Decrease of MDA-MB-231 cell migration vs untreated control (MDA-MB-231 cells [4]; 40 μmol/L, P < 0.05): 57%
- Effect on MDA-MB-231 cell migration (MDA-MB-231 cells [4]): inhibited the MDA-MB-231 cell migration
